The values that follow come from ChEMBL document CHEMBL1153729, “Structurally diverse limonoids from the fruits of Swietenia mahagoni” (2009).

Test [1] concerns Pseudomonas aeruginosa. The test is described as follows: Antibacterial activity against Pseudomonas aeruginosa ATCC 14502 after 18 hrs. The class given is functional, organism-based. Put shortly: (§1)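 Bacterial cells suspended in Mueller-Hinton broth at a final density of […]. Incubated aerobically with compounds in DMSO at 37 °C for 18 h, alongside DMSO-only blank cultures and an ofloxacin positive control. MIC taken as the lowest concentration giving complete inhibition of visible growth.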

The subject of test [2] is Escherichia coli. The test is described as follows: Antibacterial activity against Escherichia coli ATCC 25922 after 18 hrs. In kind it is functional, organism-based. Put shortly: as §1
For test [3], the system named is Staphylococcus aureus. The experiment in a line: Antibacterial activity against Staphylococcus aureus ATCC 25923 after 18 hrs. In kind it is functional, organism-based. Put shortly:
as §1

Test [4] deals with Staphylococcus epidermidis. The experiment in a line: Antibacterial activity against Staphylococcus epidermidis ATCC 12228 after 18 hrs. The class given is functional, organism-based. Put shortly: as §1
Test [5] has as its system Kocuria rhizophila. The test is described as follows: Antibacterial activity against Micrococcus luteus ATCC 9341 after 18 hrs. In kind it is functional. The note with it: for Activity: DC2201. Put shortly:
as §1

Test [6] relates to Candida albicans. The experiment in a line: Antifungal activity against Candida albicans ATCC 1600 after 48 hrs. In kind it is functional, organism-based. Put shortly:
(§2)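 Fungi grown in Sabouraud dextrose broth with compounds for 48 h at 37 °C. Blank cultures received a limited amount of DMSO. Amphotericin B, dissolved in DMSO, served as the positive control.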

Test [7] concerns Trichophyton rubrum. The experiment in a line: Antifungal activity against Trichophyton rubrum ATCC 10218 after 48 hrs. In kind it is functional, organism-based. Put shortly:
as §2

Test [8] deals with Nannizzia gypsea. The test is described as follows: Antifungal activity against Microsporum gypseum ATCC 14683 after 48 hrs. In kind it is functional, organism-based. Put shortly: as §2
Test [9] has as its system Shigella flexneri. The experiment in a line: Antibacterial activity against Shigella flexneri ATCC 12022 after 18 hrs. In kind it is functional, organism-based. Put shortly:
as §1

Test [10] deals with Bacillus subtilis. The test is described as follows: Antibacterial activity against Bacillus subtilis ATCC 6633 after 18 hrs. The class given is functional, organism-based. Put shortly:
as §1

Test [11] relates to Saccharomyces. The experiment in a line: Antifungal activity against Saccharomyces sake ATCC 26421 after 48 hrs. In kind it is functional, organism-based. Put shortly:
as §2

Converted amounts (≈) assume the structure as drawn. The source made the active and inactive calls. No cut-off for these calls is given here.

Regarding `COC(=O)C[C@H]1C(C)(C)C(=O)[C@@H]2CC3=C4CC(=O)O[C@@H](c5ccoc5)[C@]4(C)CC[C@@H]3[C@@]1(C)C2=O`, the result in test [1], in test [2], in test [3], in [4], in test [5] and in test [6] was inactive. Moreover, the outcome in test [7], in test [8], in test [9], in test [10] and in [11] was inactive.

Regarding `C=C1[C@@H]2CC[C@@]3(C)[C@H](c4ccoc4)OC(=O)C[C@]13O[C@H]1CC(=O)C(C)(C)[C@H](CC(=O)OC)[C@]12C`, the outcome in test [1], in test [2], in test [3], in [4], in test [5] and in [6] was inactive. The result in [7], in test [8], in [9], in test [10] and in test [11] was inactive.

For `COC(=O)C[C@H]1C(C)(C)[C@H](OC(C)=O)[C@]2(O)C=C3C4=CC(=O)O[C@@H](c5ccoc5)[C@]4(C)CC[C@@H]3[C@@]1(C)C2=O`, the result in [1], in test [2], in test [3], in test [4], in test [5] and in [6] was inactive. Moreover, the outcome in test [7], in test [8], in test [9], in test [10] and in test [11] was inactive.

Consider `COC(=O)C[C@H]1C(C)(C)[C@H](OC(C)=O)[C@]2(OC(C)=O)C=C3[C@H]([C@H](OC(C)=O)C[C@]4(C)[C@H]3CC(=O)O[C@H]4c3ccoc3)[C@@]1(C)C2=O`, for which the result in test [1], in [2], in [3], in [4], in test [5] and in test [6] was inactive. Moreover, the result in [7], in test [8], in [9], in test [10] and in test [11] was inactive.

Consider `CC1(C)C(=O)C=C[C@]2(C)[C@H]3CC[C@@]4(C)[C@H](c5ccoc5)OC(=O)[C@H]5O[C@]54[C@]3(C)C(=O)C[C@@H]12`, for which the outcome in [1], in test [2], in test [3], in test [4], in test [5] and in test [6] was inactive. Moreover, the result in test [7], in [8], in test [9], in test [10] and in test [11] was inactive.

For orientation: MIC means the lowest concentration that inhibits growth of the organism. For the compound `COC(=O)C[C@H]1C(C)(C)[C@H](OC(=O)C(C)C)[C@]2(O)CC3=C4CC(=O)O[C@@H](c5ccoc5)[C@]4(C)CC[C@@H]3[C@@]1(C)C2=O`, the result in test [1], in test [2], in [3], in [4], in test [6] and in test [7] was inactive. The outcome in test [8], in test [9], in [10] and in test [11] was inactive. Also, the minimum inhibitory concentration (MIC) in test [5] (DC2201, 18 h) came to 50 µg/mL (≈ 89.8 µM).
